# According to ChEMBL document CHEMBL4014314, “Rational Design of Bisubstrate-Type Analogues as Inhibitors of DNA Methyltransferases in Cancer Cells” (J Med Chem, 2017):
# Active and inactive are the calls of the source. The calls are words filed in the database; no cut-off is given here.
# How the values were obtained:
# [1] = target: T1, DNA (cytosine-5)-methyltransferase 1 (Homo sapiens, UniProt P26358); test: Inhibition of full length His-tagged human DNMT1 using SAM/[methyl-3H]SAM assessed as reduction of methylation in biotinylated hemimethylated DNA duplex after 1 hr by scintillation counting method
# T1 sequence (P26358 whole entry): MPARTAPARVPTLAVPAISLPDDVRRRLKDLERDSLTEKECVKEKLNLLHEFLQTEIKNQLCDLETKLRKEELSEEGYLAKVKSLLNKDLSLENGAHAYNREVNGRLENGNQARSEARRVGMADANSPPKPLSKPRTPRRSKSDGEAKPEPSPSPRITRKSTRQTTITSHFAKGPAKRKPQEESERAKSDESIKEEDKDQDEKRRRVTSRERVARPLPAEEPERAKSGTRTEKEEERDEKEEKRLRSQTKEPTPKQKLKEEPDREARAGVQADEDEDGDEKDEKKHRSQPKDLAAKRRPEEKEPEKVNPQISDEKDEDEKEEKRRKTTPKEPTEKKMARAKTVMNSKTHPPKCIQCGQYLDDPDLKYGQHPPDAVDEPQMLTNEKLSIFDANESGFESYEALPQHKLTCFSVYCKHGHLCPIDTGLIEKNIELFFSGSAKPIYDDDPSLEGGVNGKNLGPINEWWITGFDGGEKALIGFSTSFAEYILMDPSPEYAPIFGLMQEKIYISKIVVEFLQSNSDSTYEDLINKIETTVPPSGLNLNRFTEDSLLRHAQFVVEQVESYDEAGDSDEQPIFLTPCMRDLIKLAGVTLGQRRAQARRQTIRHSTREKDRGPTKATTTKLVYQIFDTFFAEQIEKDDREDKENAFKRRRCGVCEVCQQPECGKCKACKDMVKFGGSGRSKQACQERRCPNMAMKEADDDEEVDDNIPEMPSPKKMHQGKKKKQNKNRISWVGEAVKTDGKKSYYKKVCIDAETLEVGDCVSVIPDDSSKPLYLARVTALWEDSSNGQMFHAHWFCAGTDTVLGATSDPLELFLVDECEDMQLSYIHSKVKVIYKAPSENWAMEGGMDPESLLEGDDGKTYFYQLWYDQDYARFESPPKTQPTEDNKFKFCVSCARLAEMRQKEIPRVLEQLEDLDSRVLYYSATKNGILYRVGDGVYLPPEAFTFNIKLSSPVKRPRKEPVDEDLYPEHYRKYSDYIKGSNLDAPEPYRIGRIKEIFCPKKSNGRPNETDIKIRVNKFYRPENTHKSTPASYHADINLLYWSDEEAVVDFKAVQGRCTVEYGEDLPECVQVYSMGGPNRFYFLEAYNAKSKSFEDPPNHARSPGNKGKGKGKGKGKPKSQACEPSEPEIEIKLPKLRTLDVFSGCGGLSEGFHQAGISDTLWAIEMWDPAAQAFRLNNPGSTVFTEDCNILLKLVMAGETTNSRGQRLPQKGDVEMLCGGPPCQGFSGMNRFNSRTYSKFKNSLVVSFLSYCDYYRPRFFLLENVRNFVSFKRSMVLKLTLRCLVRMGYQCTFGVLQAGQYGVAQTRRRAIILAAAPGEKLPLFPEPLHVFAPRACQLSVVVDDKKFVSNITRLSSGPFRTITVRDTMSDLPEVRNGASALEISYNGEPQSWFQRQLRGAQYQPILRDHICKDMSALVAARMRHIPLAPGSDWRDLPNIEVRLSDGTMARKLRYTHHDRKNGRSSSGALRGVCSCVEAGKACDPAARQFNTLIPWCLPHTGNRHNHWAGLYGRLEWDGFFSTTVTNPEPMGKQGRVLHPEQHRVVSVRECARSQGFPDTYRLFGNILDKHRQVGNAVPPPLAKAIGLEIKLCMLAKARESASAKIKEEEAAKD
# Procedure, shortened: (§1)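 Human full-length DNMT1 and catalytic DNMT3A tested for methylation of a DNA duplex; the paper gives assay details elsewhere. EC50 from a sigmoid dose-response fit with variable Hill slope; reported as median with SE from at least two independent experiments for DNMT1 and three for DNMT3A; DNMT3A curves run in technical duplicates.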
# [2] = target: T2, DNA (cytosine-5)-methyltransferase 3A (Homo sapiens, UniProt Q9Y6K1); test: Inhibition of human DNMT3A catalytic domain using AdoMet assessed as reduction of methylation in 5'-biotin/3' 6-carboxyfluorescein labeled DNA duplex at CpG site after 1 hr by fluorescence assay; procedure, shortened: as §1
# T2 sequence (Q9Y6K1 whole entry, looked up, the tested form may be a part): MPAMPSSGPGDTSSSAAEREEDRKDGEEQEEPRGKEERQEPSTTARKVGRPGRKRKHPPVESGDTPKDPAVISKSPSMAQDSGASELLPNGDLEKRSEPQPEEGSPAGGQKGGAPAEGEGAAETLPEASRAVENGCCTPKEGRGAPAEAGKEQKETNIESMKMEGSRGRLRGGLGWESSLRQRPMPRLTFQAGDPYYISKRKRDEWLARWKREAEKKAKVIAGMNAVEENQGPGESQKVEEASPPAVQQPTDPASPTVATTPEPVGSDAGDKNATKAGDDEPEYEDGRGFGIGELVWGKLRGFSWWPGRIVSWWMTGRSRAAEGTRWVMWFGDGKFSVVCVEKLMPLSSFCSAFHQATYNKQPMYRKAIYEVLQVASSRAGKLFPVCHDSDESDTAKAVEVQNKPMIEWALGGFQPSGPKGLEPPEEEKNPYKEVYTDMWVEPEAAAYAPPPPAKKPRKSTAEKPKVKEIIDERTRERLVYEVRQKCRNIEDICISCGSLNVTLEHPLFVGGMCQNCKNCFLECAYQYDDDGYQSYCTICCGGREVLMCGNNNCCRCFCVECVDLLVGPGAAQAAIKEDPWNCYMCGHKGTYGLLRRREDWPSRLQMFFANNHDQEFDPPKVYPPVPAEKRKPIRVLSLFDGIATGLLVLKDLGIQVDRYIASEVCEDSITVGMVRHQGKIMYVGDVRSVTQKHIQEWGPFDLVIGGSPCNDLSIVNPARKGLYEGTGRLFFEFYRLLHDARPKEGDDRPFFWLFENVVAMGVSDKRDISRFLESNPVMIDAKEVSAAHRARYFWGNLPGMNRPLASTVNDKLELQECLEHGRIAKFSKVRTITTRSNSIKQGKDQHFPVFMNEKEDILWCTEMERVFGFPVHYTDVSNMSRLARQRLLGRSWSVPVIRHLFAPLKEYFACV
# [3] = target: T2, DNA (cytosine-5)-methyltransferase 3A; test: Inhibition of human DNMT3A catalytic domain using AdoMet assessed as reduction of methylation in 5'-biotin/3' 6-carboxyfluorescein labeled DNA duplex at CpG site at 32 uM after 1 hr by fluorescence assay relative to control
# [4] = target: T2, DNA (cytosine-5)-methyltransferase 3A; test: Inhibition of human DNMT3A catalytic domain using AdoMet assessed as reduction of methylation in 5'-biotin/3' 6-carboxyfluorescein labeled DNA duplex at CpG site at 10 uM after 1 hr by fluorescence assay relative to control
# [5] = target: T1, DNA (cytosine-5)-methyltransferase 1; test: Inhibition of full length His-tagged human DNMT1 using SAM/[methyl-3H]SAM assessed as reduction of methylation in biotinylated hemimethylated DNA duplex at 32 uM after 1 hr by scintillation counting method relative to control
# [6] = target: T1, DNA (cytosine-5)-methyltransferase 1; test: Inhibition of full length His-tagged human DNMT1 using SAM/[methyl-3H]SAM assessed as reduction of methylation in biotinylated hemimethylated DNA duplex at 100 uM after 1 hr by scintillation counting method relative to control
# Homo sapiens [7] = species on record: Homo sapiens; test: Inhibition of DNMT in human KG1 cells assessed as luciferase gene driven CMV promoter demethylation by measuring luciferase reactivation at 5 uM after 24 hrs by luciferase reporter gene assay; type: cell-based
# Procedure, shortened: (§2)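 Leukemia KG-1 cells carrying a stable luciferase gene under a partially methylated CMV promoter, treated in 96-well plates for 24 h. Luciferase signal read by luminescence (Britelite); reactivation fold expressed as ratio to non-treated cells. Mean of three experiments with standard error.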
# Homo sapiens [8] = species on record: Homo sapiens; test: Inhibition of DNMT in human KG1 cells assessed as luciferase gene driven CMV promoter demethylation by measuring luciferase reactivation at 1 uM after 24 hrs by luciferase reporter gene assay; type: cell-based; procedure, shortened: as §2
Structure (SMILES),EC50 [1] [µM],EC50 [2] [µM],inhibition [3] [%],inhibition [4] [%],inhibition [5] [%],inhibition [6] [%],inhibition (Homo sapiens [7]),inhibition (Homo sapiens [8])
c1ccc(NCCNc2ncnc3cc(OCC4CCN(CCNc5ccnc6ccccc56)CC4)ccc23)cc1,73,6.8,95,76,61,93,–,–
Cc1cc(NCCN2CCC(COc3ccc4c(NCCCc5ccccc5)ncnc4c3)CC2)c2ccccc2n1,24,2.1,100,89,83,100,–,–
Clc1cccc(CCNc2ncnc3cc(OCC4CCN(CCNc5ccnc6ccccc56)CC4)ccc23)c1,–,1,98,84,0,97,–,–
c1ccc2c(CCCNc3ncnc4cc(OCC5CCN(CCNc6ccnc7ccccc67)CC5)ccc34)cccc2c1,16,1.9,60,96,100,100,–,–
Clc1ccc(CCNc2ncnc3cc(OCC4CCN(CCNc5ccnc6ccccc56)CC4)ccc23)cc1,26,1.2,100,88,75,97,–,–
Nc1ncnc2cc(OCC3CCN(CCNc4ccnc5ccccc45)CC3)ccc12,–,–,68,16,0,99,–,–
c1ccc(CCCNc2ncnc3cc(OCC4CCN(CCNc5cccc6ncccc56)CC4)ccc23)cc1,–,–,60,50,0,0,–,–
Fc1ccc2nccc(NCCN3CCC(COc4ccc5c(NCCCc6ccccc6)ncnc5c4)CC3)c2c1,–,–,82,0,0,79,–,–
NS(=O)(=O)c1ccc(CCNc2ncnc3cc(OCC4CCN(CCNc5ccnc6ccccc56)CC4)ccc23)cc1,–,–,93,0,59,100,–,–
Clc1ccccc1CCNc1ncnc2cc(OCC3CCN(CCNc4ccnc5ccccc45)CC3)ccc12,–,–,100,10,42,97,–,–
Nc1ccc(NCCN2CCC(COc3ccc4c(NCCCc5ccccc5)ncnc4c3)CC2)cc1,–,–,65,37,0,0,–,–
COc1ccc(CCNc2ncnc3cc(OCC4CCN(CCNc5ccnc6ccccc56)CC4)ccc23)cc1,27,3.4,100,82,82,100,–,–
Cn1ccc2cc(NCCN3CCC(COc4ccc5c(NCCCc6ccccc6)ncnc5c4)CC3)ccc21,–,–,90,74,21,50,–,–
Cc1cc(NCCN2CCC(COc3ccc4c(NCCCc5ccccc5)ncnc4c3)CC2)c2cccc(C)c2n1,–,–,82,81,33,99,–,–
c1ccc(CCCNc2ncnc3cc(OCCCNCCNc4ccnc5ccccc45)ccc23)cc1,–,–,85,59,0,90,–,–
c1ccc(CCCNc2ncnc3cc(OCC4CCN(CCNc5ccc6ccccc6c5)CC4)ccc23)cc1,–,–,0,0,0,0,–,–
c1ccc(CCCNc2ncnc3cc(OCC4CCN(CCNc5cccc6ccccc56)CC4)ccc23)cc1,–,–,0,0,0,0,inactive,inactive
c1ccc(CN2CCN(CCNc3ncnc4cc(OCC5CCN(CCNc6ccnc7ccccc67)CC5)ccc34)CC2)cc1,–,–,88,62,0,71,–,–
CN(CCN1CCC(COc2ccc3c(NCCCc4ccccc4)ncnc3c2)CC1)c1ccnc2ccccc12,–,–,66,53,10,57,–,–
c1ccc(CCNc2ncnc3cc(OCC4CCN(CCNc5ccnc6ccccc56)CC4)ccc23)cc1,32,4.9,99,80,38,98,–,–
O=c1c2ccc(OCC3CCN(CCNc4ccnc5ccccc45)CC3)cc2ncn1CCCc1ccccc1,–,–,99,65,0,90,–,–
c1ccc(CN2CCC(Nc3ncnc4cc(OCC5CCN(CCNc6ccnc7ccccc67)CC5)ccc34)CC2)cc1,–,–,93,72,65,81,–,–
Oc1ccc2c(NCCN3CCC(COc4ccc5c(NCCCc6ccccc6)ncnc5c4)CC3)ccnc2c1,–,–,72,74,0,59,–,–
O=[N+]([O-])c1ccc(CCNc2ncnc3cc(OCC4CCN(CCNc5ccnc6ccccc56)CC4)ccc23)cc1,–,–,74,54,0,72,–,–
COc1cc2nccc(NCCN3CCC(COc4ccc5c(NCCCc6ccccc6)ncnc5c4)CC3)c2cc1OC,30,1.4,95,95,57,81,–,–
